Laboratory results taken from ChEMBL document CHEMBL3994571, “Caffeoyl Triterpenoid Esters as Potential Anti-ischemic Stroke Agents from Celastrus orbiculatus” (J Nat Prod, 2016).
Activity calls are given as the source filed them. No cut-off for these calls is given here.

What was measured:
SH-SY5Y [1] = assay: Neuroprotective activity against oxygen glucose deprivation-induced cell death in human SH-SY5Y cells assessed as increase in cell viability at 10 uM treated at beginning of 24 hrs reoxygenation period by MTT assay; assay type: functional, cell-based
Summary of the method: (§1)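 SH-SY5Y cells seeded at 2 × 10⁴ cells/well. Medium replaced by glucose-free EBSS (pH 7.4), then 1 h hypoxia (85% N₂, 10% H₂, 5% CO₂, 37 °C). Reoxygenated under normal culture for 24 h, compound added at start of reoxygenation. MTT read at 490 nm, given as % of non-OGD control. Mean ± SEM from three independent experiments.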

SH-SY5Y [2] = assay: Neuroprotective activity in human SH-SY5Y cells assessed as reduction in oxygen glucose deprivation-induced morphological damage at 5 to 10 uM treated at beginning of 24 hrs reoxygenation period; assay type: functional, cell-based
Summary of the method: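 SH-SY5Y cells exposed to 1 h OGD in glucose-free EBSS (pH 7.4) under 85% N₂/10% H₂/5% CO₂ at 37 °C, then 24 h reoxygenation. Compound added after OGD at reoxygenation onset. Dendrite fragmentation and cell number assessed by morphological observation.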

SH-SY5Y [3] = assay: Neuroprotective activity against oxygen glucose deprivation-induced cell death in human SH-SY5Y cells assessed as cell viability at 10 uM treated at beginning of 24 hrs reoxygenation period by MTT assay (reference value: 55.05 +/- 2.03%); assay type: functional; conditions: read-out: Activity; summary of the method: as §1
SH-SY5Y [4] = assay: Neuroprotective activity against oxygen glucose deprivation-induced cell death in human SH-SY5Y cells assessed as increase in cell viability treated at beginning of 24 hrs reoxygenation period by MTT assay; assay type: functional, cell-based; summary of the method: as §1
SH-SY5Y [5] = assay: Cytotoxicity against human SH-SY5Y cells at 1 to 10 uM after 24 hrs by MTT assay; assay type: cell-based
Summary of the method: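 SH-SY5Y cells grown in 1:1 MEM/F12 with 10% FBS and penicillin/streptomycin at 37 °C, 5% CO₂. Seeded at 2 × 10⁴ cells/well. Normal cells without OGD exposed to compound. Viability by MTT: 3 h at 37 °C in dark, formazan dissolved in DMSO, absorbance at 490 nm.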

Rattus norvegicus [6] = assay: Neuroprotective activity against middle cerebral artery occlusion-induced Sprague-Dawley rat ischemic stroke model assessed as decrease in brain infarct volume at 10 mg/kg, iv dosed 2 hrs post onset of ischemia measured after 24 hrs of reperfusion by TTC staining based assay relative to control; assay type: functional; design: scale not given: the % may be the effect or the level left
Summary of the method: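 Male Sprague-Dawley rats, 230–280 g, under chloral hydrate (400 mg/kg i.p.). Left MCA occluded 2 h by 4-0 nylon filament, then reperfused; body temperature kept at 37.0 ± 0.5 °C. Edaravone as positive control. After 24 h reperfusion, 2 mm coronal sections stained with 1% TTC for 15 min, then fixed in 4% paraformaldehyde. White tissue scored as infarct. n = 11–14.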

Rattus norvegicus [7] = assay: Neuroprotective activity against middle cerebral artery occlusion-induced Sprague-Dawley rat ischemic stroke model assessed as reduction in neurological score at 10 mg/kg, iv dosed 2 hrs post onset of ischemia measured after 24 hrs of reperfusion […]; assay type: functional, organism-based
Summary of the method: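 Male Sprague-Dawley rats, 230–280 g, given 2 h filament MCAO under chloral hydrate anaesthesia, then reperfused. Edaravone as positive control. After 24 h reperfusion, deficits rated by modified Neurological Severity Score on an 18-point scale (motor, visual, tactile); higher means worse. n = 11–14.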

Row | SMILES | Activity (SH-SY5Y [1]) | Activity (SH-SY5Y [2]) | viability at 10 µM (SH-SY5Y [3]) [%] | Activity (SH-SY5Y [4]) | Activity (SH-SY5Y [5]) | Activity (Rattus norvegicus [6]) [%] | Activity (Rattus norvegicus [7])
1 | C[C@H]1C(=O)CC[C@@H]2[C@]1(C)CC[C@H]1[C@@]2(C)CC[C@@]2(C)[C@@H]3C[C@](C)(COC(=O)/C=C/c4ccc(O)cc4)CC[C@]3(C)CC[C@]12C | inactive | – | – | – | – | – | –
2 | C[C@H]1C(=O)CC[C@@H]2[C@]1(C)CC[C@H]1[C@@]2(C)CC[C@@]2(C)[C@@H]3C[C@](C)(COC(=O)/C=C/c4ccc(O)c(O)c4)CC[C@]3(C)CC[C@]12C | Active | Active | 115 | Dose-dependent effect | Non-Toxic | 14.2 | Active
